Assay results reported in ChEMBL document CHEMBL3576819, “Design, synthesis, biological evaluation and molecular docking studies of phenylpropanoid derivatives as potent anti-hepatitis B virus agents” (Eur J Med Chem, 2015).

Experiments:
[1] = Cytotoxicity against human HepG2.2.15 cells assessed as cell death after 9 days by MTT assay; format: cell-based, HepG2 2.2.15
Outline: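 HepG2.2.15 cells (MEM, 10% FBS, 380 µg/ml G418, 37 °C, 5% CO2) seeded at 1×10^5 cells/ml, cultured 24 h, then exposed to various drug concentrations; drug-containing medium renewed every 3 d. OD read at 450 nm after 9 days; percent cell death calculated; CC50 = concentration killing 50% of cells. Means of at least two experiments.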

[2] = Selectivity index, ratio of CC50 for human HepG2.2.15 cells to IC50 for Hepatitis B virus infected in human HepG2.2.15 cells assessed as inhibition of HBsAg secretion; format: functional
Outline: (§1)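 Selectivity index computed as CC50/IC50, with CC50 from cell death of HepG2.2.15 cells after 9 days of treatment (OD 450 nm) and IC50 from 50% inhibition of HBeAg or HBsAg secretion in the same cells; medium with drug renewed every 3 d.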

[3] = test system: Hepatitis B virus; assay: Antiviral activity against Hepatitis B virus infected in human HepG2.2.15 cells assessed as inhibition of HBsAg secretion by ELISA; format: functional, organism-based; details: HepG2 2.2.15
Outline: (§2)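 HepG2.2.15 cells (MEM, 10% FBS, 380 µg/ml G418) seeded at 1×10^5 cells/ml, held 24 h at 37 °C, then treated with various drug concentrations; medium with drug renewed every 3 d for up to 9 d. Culture medium sampled on days 3, 6 and 9, stored at -20 °C, and assayed for secreted antigen. Lamivudine as positive control; IC50 = 50% inhibition of secretion; means of at least two experiments.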

[4] = test system: Hepatitis B virus; assay: Antiviral activity against Hepatitis B virus infected in human HepG2.2.15 cells assessed as inhibition of HBeAg secretion by ELISA; format: functional, organism-based; details: HepG2 2.2.15; outline: as §2
[5] = Selectivity index, ratio of CC50 for human HepG2.2.15 cells to IC50 for Hepatitis B virus infected in human HepG2.2.15 cells assessed as inhibition of HBeAg secretion; format: functional; outline: as §1

In the case of `COc1ccc(C=O)cc1OC` [3,4-DIMETHOXYBENZALDEHYDE], the CC50 at 216 h [1] is reported as > 1500 µM.
For `COc1ccc(/C=C/C(=O)O)cc1OC` [O,O'-DIMETHYLCAFFEIC ACID], the “Ratio CC50/IC50” value [2] was <0.89, the IC50 [3] was > 600 µM and the IC50 [4] was > 600 µM. The “Ratio CC50/IC50” value [5] was <0.89 and the CC50 at 216 h [1] was 535 µM.
Compound `O=Cc1ccc2c(c1)OCO2` [PIPERONAL] has a CC50 at 216 h [1] of 1290 µM.
For `COc1cc(/C=C/C(=O)O)cc(OC)c1OC` [SINAPIC ACID METHYL ETHER], the “Ratio CC50/IC50” value [2] was <1.39, the IC50 [3] was > 600 µM and the IC50 [4] was > 600 µM. For the same compound, the “Ratio CC50/IC50” value [5] was <1.39 and the CC50 at 216 h [1] was 834 µM.
